Activity calls are given as the source filed them. No cut-off for these calls is given here. Residues, ends and D or L forms follow the SMILES beside them.
How the values were obtained:
[1] = test system: Mus musculus; test: Analgesic activity in Swiss albino mouse assessed as reduction in capsaicin-induced paw licking at 5 to 10 mg/kg, ip dosed 30 mins before capsaicin injection measured for 10 mins in presence of voltage-gated sodium channel opener veratrine pre-treated 30 mins before compound dosing; format: functional, organism-based
Procedure, shortened: (§1)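 Mice of either sex (25-35 g), 5 per group. The modulator is given 30 min before the test compound, and capsaicin 30 min after that: substance P 10 µg/kg, L-arginine 40 mg/kg, L-NAME 20 mg/kg, veratrine 125 µg/kg, A23187 20 µg/kg, glipizide 30 µg/kg. Capsaicin is 1.6 μg in 20 μL intraplantar. Paw lickings are counted for 10 min.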

[2] = target: T1, Prostaglandin G/H synthase 1 (Ovis aries, UniProt P05979); test: Inhibition of ovine COX1 assessed as reduction in PGH2-derived PGF2alpha using arachidonic acid as substrate preincubated for 10 mins followed by substrate addition measured after 2 mins by enzyme immunoassay
T1 sequence (P05979 whole entry): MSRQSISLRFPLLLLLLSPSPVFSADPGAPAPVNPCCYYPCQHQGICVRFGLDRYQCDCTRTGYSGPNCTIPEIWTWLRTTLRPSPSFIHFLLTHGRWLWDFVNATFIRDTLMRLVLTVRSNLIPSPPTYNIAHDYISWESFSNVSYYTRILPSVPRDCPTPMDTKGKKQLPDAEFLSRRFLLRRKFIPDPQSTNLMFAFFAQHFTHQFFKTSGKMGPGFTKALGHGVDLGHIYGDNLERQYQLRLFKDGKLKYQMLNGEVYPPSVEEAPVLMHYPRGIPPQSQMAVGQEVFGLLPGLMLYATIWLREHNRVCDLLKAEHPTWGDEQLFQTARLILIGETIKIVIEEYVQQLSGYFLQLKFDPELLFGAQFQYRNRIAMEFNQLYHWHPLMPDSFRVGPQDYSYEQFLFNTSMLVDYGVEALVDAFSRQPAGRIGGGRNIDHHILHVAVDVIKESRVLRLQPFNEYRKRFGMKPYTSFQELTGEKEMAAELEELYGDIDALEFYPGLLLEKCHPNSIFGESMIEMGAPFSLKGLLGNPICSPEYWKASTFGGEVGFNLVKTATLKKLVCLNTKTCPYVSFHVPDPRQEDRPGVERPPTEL
Procedure, shortened: (§2)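 Ovine COX-1 and human recombinant COX-2 with heme are preincubated with inhibitor for 10 min at 37 °C. Arachidonic acid is then added for 2 min at 37 °C. Prostaglandins are quantified by competitive AChE-tracer EIA, read at 420 nm. Four concentrations (10^-5 to 10^-8 M) are tested in triplicate. IC50 is taken from the dose-response curve of the mean % inhibition.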

[3] = test system: Mus musculus; test: Acute toxicity in Swiss albino mouse assessed as structural abnormality in liver up to 2000 mg/kg, po administered as single dose through gavage measured after 14 days by haematoxylin and eosin staining based assay; format: organism-based; conditions: in vivo, 336 h
Procedure, shortened: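 Mice given vehicle or 50, 300 or 2000 mg Kg⁻¹ after 4 h fasting, three per group, following OECD 2001 guidance. At 14 days, one control animal and one 2000 mg Kg⁻¹ animal were sacrificed. Myocardium, liver and kidney were examined histologically by H and E staining.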

[4] = test system: Mus musculus; test: Analgesic activity in Swiss albino mouse assessed as reduction in capsaicin-induced paw licking at 5 to 10 mg/kg, ip dosed 30 mins before capsaicin injection measured for 10 mins in presence of substance P pre-treated 30 mins before compound dosing; format: functional, organism-based; procedure, shortened: as §1
[5] = Selectivity index, ratio of IC50 for ovine COX1 to IC50 for human recombinant COX2; procedure, shortened: as §2
[6] = target: T2, Prostaglandin G/H synthase 2 (Homo sapiens, UniProt P35354); test: Inhibition of human recombinant COX2 assessed as reduction in PGH2-derived PGF2alpha using arachidonic acid as substrate preincubated for 10 mins followed by substrate addition measured after 2 mins by enzyme immunoassay
T2 sequence (P35354 whole entry): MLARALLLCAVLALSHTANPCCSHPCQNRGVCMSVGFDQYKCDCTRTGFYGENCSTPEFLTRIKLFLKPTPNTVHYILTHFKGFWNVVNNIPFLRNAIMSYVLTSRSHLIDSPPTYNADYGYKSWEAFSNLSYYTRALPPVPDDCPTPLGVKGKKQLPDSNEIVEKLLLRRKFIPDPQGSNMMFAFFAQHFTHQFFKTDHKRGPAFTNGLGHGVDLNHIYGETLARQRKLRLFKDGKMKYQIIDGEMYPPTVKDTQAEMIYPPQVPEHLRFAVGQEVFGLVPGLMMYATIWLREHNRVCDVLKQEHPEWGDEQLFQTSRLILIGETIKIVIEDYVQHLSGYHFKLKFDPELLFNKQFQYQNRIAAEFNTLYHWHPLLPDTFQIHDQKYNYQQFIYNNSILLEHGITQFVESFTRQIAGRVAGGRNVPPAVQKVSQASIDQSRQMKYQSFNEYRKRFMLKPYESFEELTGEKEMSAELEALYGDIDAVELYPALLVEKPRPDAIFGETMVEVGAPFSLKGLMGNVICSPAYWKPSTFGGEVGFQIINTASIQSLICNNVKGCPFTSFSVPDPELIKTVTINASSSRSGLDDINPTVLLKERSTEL

[7] = test system: Mus musculus; test: Antiinflammatory activity in Swiss albino mouse assessed as reduction in carrageenan-induced paw edema by measuring paw thickness at 5 mg/kg, ip dosed 30 mins before carrageenan injection measured up to 300 mins by vernier calliper method relative to control; format: functional
[8] = test system: Mus musculus; test: Analgesic activity in Swiss albino mouse assessed as reduction in capsaicin-induced paw licking at 5 to 10 mg/kg, ip dosed 30 mins before capsaicin injection measured for 10 mins in presence of nitric oxide precursor L-arginine pre-treated 30 mins before compound dosing; format: functional, organism-based; procedure, shortened: as §1
[9] = target: T3, Prostaglandin G/H synthase 2 (Homo sapiens) (UniProt P35354); test: Binding affinity to COX2 (unknown origin) at 100 uM by isothermal titration calorimetry
T3 sequence (whole entry): T2 sequence (P35354 whole entry)
Procedure, shortened: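 Isothermal titration calorimetry in HEPES buffer, pH 7.4. The ligand stock is 100 μM in ethanol/HEPES (1:99). The syringe is stirred at 500 rpm and delivers 19 injections of 2 μL into the enzyme-containing cell at 120 s intervals. Heats from buffer-only control titrations are subtracted. The fit gives Ka, ΔH and ΔS. Run in triplicate.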

[10] = test system: Mus musculus; test: Analgesic activity in Swiss albino mouse assessed as reduction in capsaicin-induced paw licking at 5 to 10 mg/kg, ip dosed 30 mins before capsaicin injection measured for 10 mins in presence of nitric oxide synthase inhibitor L-NAME pre-treated 30 mins before compound dosing; format: functional, organism-based; procedure, shortened: as §1
[11] = test system: Mus musculus; test: Acute toxicity in Swiss albino mouse assessed as gross behavioral abnormality up to 2000 mg/kg, po administered as single dose through gavage measured continuously for first 4 hrs and periodically for 24 hrs up to 14 days; format: organism-based; conditions: in vivo
Procedure, shortened: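 Swiss albino mice of either sex (25-35 g), housed at 22 ± 2 °C on a 12 h light/dark cycle. Per OECD 2001 guidance, groups of three received vehicle or 50, 300 or 2000 mg Kg⁻¹ after 4 h fasting. The animals were watched continuously for the first 4 h and then periodically over 24 h for gross behavioural abnormality.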

[12] = test system: Mus musculus; test: Analgesic activity in Swiss albino mouse assessed as reduction in capsaicin-induced paw licking at 5 to 10 mg/kg, ip dosed 30 mins before capsaicin injection measured for 10 mins in presence of ATP-sensitive potassium channel blocker glipizide pre-treated 30 mins before compound dosing; format: functional, organism-based; procedure, shortened: as §1

Compound: COC(=O)[C@H](CC(C)C)NC(=O)[C@H](Cc1ccccc1)NC(=O)CNC(=O)CN (H-GGFL-OMe)
- Activity [1]: Active
- IC50 [2]: 6 µM
- Activity [3]: Non-toxic
- Activity [4]: inactive
- Ratio IC50 [5]: 100
- IC50 [6]: 0.06 µM
- inhibition in vivo at 5 mg/kg [7]: 60%
- Activity [8]: inactive
- Ka [9]: 6.1 ×10⁴ /M
- Activity [10]: Active
- Activity [11]: Non-toxic
- Activity [12]: Active
